Measurements published in ChEMBL document CHEMBL3997796 (J Med Chem, 2017).
Calls of active or inactive are those of the source. No cut-off for these calls is given here.

Tests used:
4T1 [1] = assay: Growth inhibition of mouse 4T1 cells up to 10 uM after 48 hrs by CellTiter blue assay; type: cell-based; conditions: 4t1, 48 h
4T1 [2] = assay: Growth inhibition of mouse 4T1 cells at 3 uM after 48 hrs by CellTiter blue assay; type: cell-based; conditions: 4t1, 48 h
Autotaxin (Mus musculus) = Autotaxin (Mus musculus) (UniProt Q9R1E6); assay: Inhibition of ATX in paclitaxel-resistant mouse 4T1 cells assessed as potentiation of paclitaxel-induced antiproliferative activity by measuring reduction in cell viability at 5 uM measured after 3 days by CellTiter blue assay
Procedure, shortened: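 Paclitaxel-resistant 4T1-TaxR (stepwise PT 40, 100, 200 nM) grown as mammospheres, 3.5 × 10^3 cells/well in serum-free RPMI with N-2, 20 ng/mL FGF and EGF, 4 days; spheres treated 3 days with 100 nM PT with or without inhibitor at 5 μM; CellTiter Blue; quadruplicate, three experiments.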

Autotaxin [3] = molecular target: T1, Autotaxin (Homo sapiens, UniProt Q13822); assay: Inhibition of ATX (unknown origin) expressed in human A2058 cells assessed as inhibition of LPC-induced cell invasion at 10 uM after 20 hrs by calcein-AM dye based matrigel-mediated Boyden chamber assay
[4] = molecular target: Lysophosphatidic acid receptor 5 (Homo sapiens) (UniProt Q9H1C0); assay: Agonist activity at FLAG-tagged LPA5 receptor (unknown origin) expressed in rat B103 cells assessed as increase in intracellular calcium level up to 10 uM measured every 3.42 secs for 70 secs by Fura-2-AM dye based fluorescence assay; type: functional, cell-based
Chain of Lysophosphatidic acid receptor 5 (Homo sapiens) (Q9H1C0 whole entry): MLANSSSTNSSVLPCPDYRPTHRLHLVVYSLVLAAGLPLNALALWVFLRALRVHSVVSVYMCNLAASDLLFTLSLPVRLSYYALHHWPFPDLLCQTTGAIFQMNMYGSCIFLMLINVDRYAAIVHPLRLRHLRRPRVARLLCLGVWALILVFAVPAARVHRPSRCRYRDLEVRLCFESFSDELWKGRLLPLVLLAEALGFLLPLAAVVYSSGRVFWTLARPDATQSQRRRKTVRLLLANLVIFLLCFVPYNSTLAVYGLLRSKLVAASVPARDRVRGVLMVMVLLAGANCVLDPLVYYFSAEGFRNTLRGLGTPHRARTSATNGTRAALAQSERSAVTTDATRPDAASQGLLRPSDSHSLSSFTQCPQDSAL

[5] = molecular target: T2, Lysophosphatidic acid receptor 3 (Homo sapiens) (UniProt Q9UBY5); assay: Agonist activity at LPA3 receptor (unknown origin) expressed in rat RH7777 cells assessed as increase in intracellular calcium level up to 10 uM measured every 3.42 secs for 70 secs by Fura-2-AM dye based fluorescence assay; type: functional, cell-based
T2 sequence (whole entry): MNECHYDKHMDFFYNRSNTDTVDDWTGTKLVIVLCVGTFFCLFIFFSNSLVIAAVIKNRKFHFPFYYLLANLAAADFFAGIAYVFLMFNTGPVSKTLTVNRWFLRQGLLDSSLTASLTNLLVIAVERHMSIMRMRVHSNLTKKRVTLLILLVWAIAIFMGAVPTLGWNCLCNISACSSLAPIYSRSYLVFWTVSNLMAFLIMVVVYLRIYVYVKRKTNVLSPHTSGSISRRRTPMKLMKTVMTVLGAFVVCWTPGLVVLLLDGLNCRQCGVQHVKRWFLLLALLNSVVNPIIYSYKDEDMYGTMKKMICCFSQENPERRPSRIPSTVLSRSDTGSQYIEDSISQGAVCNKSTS

[6] = molecular target: Lysophosphatidic acid receptor 4 (Homo sapiens) (UniProt Q99677); assay: Agonist activity at LPA4 receptor (unknown origin) expressed in CHO cells assessed as increase in intracellular calcium level up to 10 uM measured every 3.42 secs for 70 secs by Fura-2-AM dye based fluorescence assay; type: functional, cell-based
Chain of Lysophosphatidic acid receptor 4 (Homo sapiens) (Q99677 whole entry): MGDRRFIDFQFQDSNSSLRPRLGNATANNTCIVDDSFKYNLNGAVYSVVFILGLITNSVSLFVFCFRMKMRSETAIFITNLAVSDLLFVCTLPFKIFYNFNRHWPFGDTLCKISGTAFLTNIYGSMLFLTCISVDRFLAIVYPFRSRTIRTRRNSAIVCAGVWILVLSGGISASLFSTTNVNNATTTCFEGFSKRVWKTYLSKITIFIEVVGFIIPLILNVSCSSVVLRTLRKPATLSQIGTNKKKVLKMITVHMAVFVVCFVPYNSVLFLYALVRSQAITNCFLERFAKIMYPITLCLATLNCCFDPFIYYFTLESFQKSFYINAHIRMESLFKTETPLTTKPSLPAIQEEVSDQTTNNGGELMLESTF

[7] = molecular target: T3, Ectonucleotide pyrophosphatase/phosphodiesterase family member 7 (Homo sapiens) (UniProt Q6UWV6); assay: Inhibition of ENPP7 (unknown origin) using pNPPC as substrate measured every 2 mins for 1 hr by […]
T3 sequence (whole entry): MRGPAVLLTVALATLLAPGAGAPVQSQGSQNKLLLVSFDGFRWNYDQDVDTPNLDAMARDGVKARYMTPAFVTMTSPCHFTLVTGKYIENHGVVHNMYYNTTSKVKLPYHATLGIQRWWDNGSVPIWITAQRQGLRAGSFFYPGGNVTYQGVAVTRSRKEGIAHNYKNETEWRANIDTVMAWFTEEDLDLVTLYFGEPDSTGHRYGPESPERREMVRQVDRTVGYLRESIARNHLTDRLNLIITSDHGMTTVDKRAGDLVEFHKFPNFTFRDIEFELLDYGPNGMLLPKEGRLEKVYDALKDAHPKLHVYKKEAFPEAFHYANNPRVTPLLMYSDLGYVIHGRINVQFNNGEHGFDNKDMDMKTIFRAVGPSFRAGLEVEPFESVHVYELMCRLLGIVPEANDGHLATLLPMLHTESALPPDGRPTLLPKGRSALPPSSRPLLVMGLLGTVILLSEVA
Procedure, shortened: (§1)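 10 nM ENPP6 or ENPP7, 10 μM pNPPC, compound 0–10 μM, triplicate; ENPP6 buffer 100 mM Tris, 500 mM NaCl, 0.05% Triton pH 9.0; ENPP7 buffer 50 mM Tris, 150 mM NaCl, 10 mM taurocholate pH 8.5; 405 nm absorbance every 2 min for 1 h.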

[8] = molecular target: T4, Lysophosphatidic acid receptor 1 (Homo sapiens, UniProt Q92633); assay: Antagonist activity at LPA1 receptor (unknown origin) expressed in rat RH7777 cells assessed as inhibition of LPA-induced intracellular calcium level measured every 3.42 secs for 70 secs by Fura-2-AM dye based fluorescence assay; type: functional, cell-based; conditions: read-out: IC50
T4 sequence (Q92633 whole entry): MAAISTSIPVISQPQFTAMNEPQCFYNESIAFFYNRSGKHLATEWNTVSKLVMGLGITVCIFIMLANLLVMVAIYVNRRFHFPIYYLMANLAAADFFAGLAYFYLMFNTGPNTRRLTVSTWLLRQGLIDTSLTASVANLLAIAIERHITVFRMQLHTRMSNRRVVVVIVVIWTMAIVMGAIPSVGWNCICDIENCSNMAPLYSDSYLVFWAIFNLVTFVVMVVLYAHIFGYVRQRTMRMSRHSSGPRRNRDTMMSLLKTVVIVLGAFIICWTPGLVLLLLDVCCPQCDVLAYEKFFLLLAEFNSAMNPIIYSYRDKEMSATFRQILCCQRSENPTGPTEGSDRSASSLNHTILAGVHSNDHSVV

B16-F10 = assay: Antitumor activity against mouse B16F10 cells implanted in C57BL/6 mouse assessed as reduction in metastatic tumor nodules on lungs at 1 mg/kg, ip administered daily up to 10 days measured on day 21; type: functional, organism-based
Procedure, shortened: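 C57BL/6 mice, 8–12 weeks, given 1 × 10^5 B16F10 cells by tail vein; 1 mg/kg i.p. daily from day 0 (before inoculation) to day 10, vehicle PBS with 1% DMSO and 50 μM charcoal-stripped mouse serum albumin; sacrifice day 21, lung nodules counted; one-way ANOVA with Bonferroni.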

Autotaxin [9] = molecular target: T1, Autotaxin; assay: Competitive inhibition of recombinant human C-terminal FLAg-tagged ATX expressed in baculovirus infected sf9 cells using varying levels of FRET based FS-3 substrate at 0.5 to 2 times IC50 measured every 2 mins for 1 hr by Michaelis-Menten plot analysis
[10] = molecular target: T4, Lysophosphatidic acid receptor 1; assay: Agonist activity at LPA1 receptor (unknown origin) expressed in rat RH7777 cells assessed as increase in intracellular calcium level up to 10 uM measured every 3.42 secs for 70 secs by Fura-2-AM dye based fluorescence assay; type: functional, cell-based
[11] = molecular target: T2, Lysophosphatidic acid receptor 3 (Homo sapiens); assay: Antagonist activity at LPA3 receptor (unknown origin) expressed in rat RH7777 cells assessed as inhibition of LPA-induced intracellular calcium level up to 100 uM measured every 3.42 secs for 70 secs by Fura-2-AM dye based fluorescence assay; type: functional, cell-based
[12] = molecular target: Lysophosphatidic acid receptor 5 (Homo sapiens) (UniProt Q9H1C0); assay: Antagonist activity at FLAG-tagged LPA5 receptor (unknown origin) expressed in rat B103 cells assessed as inhibition of LPA-induced intracellular calcium level up to 100 uM measured every 3.42 secs for 70 secs by Fura-2-AM dye based fluorescence assay; type: functional, cell-based
[13] = molecular target: T5, Glycerophosphocholine cholinephosphodiesterase ENPP6 (Homo sapiens) (UniProt Q6UWR7); assay: Inhibition of ENPP6 (unknown origin) using pNPPC as substrate measured every 2 mins for 1 hr by […]; procedure, shortened: as §1
T5 sequence (whole entry): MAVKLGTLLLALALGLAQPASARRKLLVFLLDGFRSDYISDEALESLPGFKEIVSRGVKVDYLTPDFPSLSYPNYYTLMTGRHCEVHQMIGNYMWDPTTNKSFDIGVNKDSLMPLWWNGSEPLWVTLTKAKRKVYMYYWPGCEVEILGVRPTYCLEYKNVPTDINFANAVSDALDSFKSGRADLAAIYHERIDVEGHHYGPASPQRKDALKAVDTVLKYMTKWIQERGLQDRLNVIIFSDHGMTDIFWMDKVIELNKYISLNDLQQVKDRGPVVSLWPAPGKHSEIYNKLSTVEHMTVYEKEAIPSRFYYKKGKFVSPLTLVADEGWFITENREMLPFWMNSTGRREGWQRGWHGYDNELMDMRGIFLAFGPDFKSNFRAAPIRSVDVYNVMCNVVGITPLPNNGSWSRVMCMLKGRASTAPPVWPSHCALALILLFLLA

Autotaxin [14] = molecular target: T1, Autotaxin; assay: Inhibition of ATX (unknown origin) expressed in human A2058 cells assessed as inhibition of LPC-induced cell invasion after 20 hrs by calcein-AM dye based matrigel-mediated Boyden chamber assay
[15] = molecular target: Lysophosphatidic acid receptor 2 (Homo sapiens) (UniProt Q9HBW0); assay: Agonist activity at LPA2 receptor (unknown origin) expressed in MEF cells assessed as increase in intracellular calcium level up to 10 uM measured every 3.42 secs for 70 secs by Fura-2-AM dye based fluorescence assay; type: functional, cell-based
Chain of Lysophosphatidic acid receptor 2 (Homo sapiens) (Q9HBW0 whole entry): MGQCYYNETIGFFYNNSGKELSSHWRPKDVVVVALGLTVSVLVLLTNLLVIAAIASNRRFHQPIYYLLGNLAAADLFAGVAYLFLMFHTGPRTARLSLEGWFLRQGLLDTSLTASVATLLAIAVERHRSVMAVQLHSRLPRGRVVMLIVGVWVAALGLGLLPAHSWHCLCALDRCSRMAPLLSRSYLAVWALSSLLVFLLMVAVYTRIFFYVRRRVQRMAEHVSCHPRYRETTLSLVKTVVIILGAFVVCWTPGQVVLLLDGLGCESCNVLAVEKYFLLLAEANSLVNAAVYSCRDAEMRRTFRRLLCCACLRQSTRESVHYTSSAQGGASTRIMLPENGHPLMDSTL

[16] = molecular target: Lysophosphatidic acid receptor 2 (Homo sapiens) (UniProt Q9HBW0); assay: Antagonist activity at LPA2 receptor (unknown origin) expressed in MEF cells assessed as inhibition of LPA-induced intracellular calcium level up to 100 uM measured every 3.42 secs for 70 secs by Fura-2-AM dye based fluorescence assay; type: functional, cell-based
[17] = molecular target: T4, Lysophosphatidic acid receptor 1; assay: Antagonist activity at LPA1 receptor (unknown origin) expressed in rat RH7777 cells assessed as inhibition of LPA-induced intracellular calcium level up to 100 uM measured every 3.42 secs for 70 secs by Fura-2-AM dye based fluorescence assay relative to LPA; type: functional, cell-based
Autotaxin [18] = molecular target: T1, Autotaxin; assay: Inhibition of recombinant human C-terminal FLAg-tagged ATX nucleotide pyrophosphate phosphatase activity expressed in baculovirus infected sf9 cells using pNP-TMP as substrate measured every 2 mins for 1 hr by fluorescence assay
[19] = molecular target: Lysophosphatidic acid receptor 4 (Homo sapiens) (UniProt Q99677); assay: Antagonist activity at LPA4 receptor (unknown origin) expressed in CHO cells assessed as inhibition of LPA-induced intracellular calcium level up to 100 uM measured every 3.42 secs for 70 secs by Fura-2-AM dye based fluorescence assay; type: functional, cell-based
[20] = Stability in mouse 4T1 cells assessed as parent compound remaining at 10 uM after 40 hrs by LC-MS/MS method; type: ADME, cell-based; conditions: read-out: Stability
Procedure, shortened: (§2)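 4T1 cells (1 × 10^4/well) attached overnight, then 10 μM compound in DMEM with 1% charcoal-stripped FBS (0.1% DMSO final); quadruplicate samples at 0, 16, 40 h, centrifuged, diethyl ether extracted twice, LC-MS/MS peak areas normalized to 0 h.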

[21] = Stability in mouse 4T1 cells assessed as parent compound remaining at 10 uM after 16 hrs by LC-MS/MS method; type: ADME, cell-based; conditions: read-out: Stability; procedure, shortened: as §2

| Compound | Activity (4T1 [1]) | inhibition (Autotaxin (Mus musculus)) [%] | inhibition (Autotaxin [3]) | Activity [4] | Activity [5] | Activity [6] | inhibition [7] | IC50 [8] [µM] | inhibition (Autotaxin [9]) | Activity [10] | inhibition [11] | inhibition [12] | inhibition [13] | inhibition (Autotaxin [14]) | Activity [15] | inhibition [16] | Emax [17] [%] | inhibition (Autotaxin [18]) | inhibition [19] | other results |
| --- | --- | --- | --- | --- | --- | --- | --- | --- | --- | --- | --- | --- | --- | --- | --- | --- | --- | --- | --- | --- |
| CCCCCCCCCCCCCCCc1ccc(CP(=O)(O)O)cc1 | Non-Toxic | 25 to 30 | Active |  |  |  |  |  |  |  |  |  |  |  |  |  |  |  |  | Activity (4T1 [2]): Toxic |
| O=C(Nc1cc(F)c(F)c(F)c1)c1cc(S(=O)(=O)N2CCOCC2)c(Cl)cc1Cl | Non-Toxic | 25 to 30 | Active | inactive | inactive | inactive | inactive | 14 to 14.5 | Active | inactive | inactive | inactive | inactive | Dose-dependent effect | inactive | inactive | 46.1 | inactive | inactive | Activity (B16-F10): Active |
| O=C(Nc1cc(Cl)c(F)c(Cl)c1)c1cc(S(=O)(=O)N2CCOCC2)c(Cl)cc1Cl |  |  |  | inactive | inactive | inactive | inactive | 18 to 18.4 | Active | inactive | inactive | inactive | inactive |  | inactive | inactive | 50 | inactive | inactive |  |
| O=C(Nc1ccc(F)c(F)c1)c1cc(S(=O)(=O)N2CCOCC2)c(Cl)cc1Cl |  |  | Active |  |  |  | inactive |  | Active |  |  |  | inactive | Dose-dependent effect |  |  |  | inactive |  |  |
| O=C(Nc1cc(F)c(Cl)c(F)c1)c1cc(S(=O)(=O)N2CCOCC2)c(Cl)cc1Cl | Non-Toxic |  | Active | inactive | inactive | inactive | inactive | 6 to 6.12 | Active | inactive | inactive | inactive | inactive | Dose-dependent effect | inactive | inactive | 51 | inactive | inactive | remaining at 40 h, 10 µM [20]: 108%; remaining at 16 h, 10 µM [21]: 101% |
